According to ChEMBL document CHEMBL1133584, “Potent and selective non-peptidic inhibitors of endothelin-converting enzyme-1 with sustained duration of action” (J Med Chem, 2000):

Tests used:
[1] = Selectivity ratio of IC50 NEP/IC50 ECE
Procedure, shortened: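 ECE selectivity was the ratio of IC50 against rat kidney cortex NEP 24.11 to IC50 against CHO-membrane human recombinant ECE-1a.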

[2] = target: T1, Neprilysin (Rattus norvegicus, UniProt P07861); assay: In vitro inhibition of rat neutral endopeptidase
T1 sequence (P07861 whole entry): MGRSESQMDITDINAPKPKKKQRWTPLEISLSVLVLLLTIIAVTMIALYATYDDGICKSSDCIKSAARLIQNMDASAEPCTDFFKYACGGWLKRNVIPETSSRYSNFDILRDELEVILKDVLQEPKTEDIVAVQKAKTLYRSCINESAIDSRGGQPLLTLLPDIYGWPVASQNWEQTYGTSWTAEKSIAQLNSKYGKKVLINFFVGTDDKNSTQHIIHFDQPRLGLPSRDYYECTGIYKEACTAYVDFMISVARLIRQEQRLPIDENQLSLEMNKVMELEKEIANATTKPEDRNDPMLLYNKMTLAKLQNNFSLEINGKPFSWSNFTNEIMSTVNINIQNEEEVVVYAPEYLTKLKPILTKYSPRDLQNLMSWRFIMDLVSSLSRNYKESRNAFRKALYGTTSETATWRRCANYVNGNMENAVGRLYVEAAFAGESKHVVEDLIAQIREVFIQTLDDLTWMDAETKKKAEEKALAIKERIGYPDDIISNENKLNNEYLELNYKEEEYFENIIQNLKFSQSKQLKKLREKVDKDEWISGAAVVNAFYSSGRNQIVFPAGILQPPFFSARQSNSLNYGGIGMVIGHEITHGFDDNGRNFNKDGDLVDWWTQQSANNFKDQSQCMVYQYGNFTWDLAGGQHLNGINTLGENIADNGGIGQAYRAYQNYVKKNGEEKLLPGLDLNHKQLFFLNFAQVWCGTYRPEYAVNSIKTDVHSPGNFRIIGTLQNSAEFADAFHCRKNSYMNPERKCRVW

[3] = target: T2, Endothelin-converting enzyme 1 (Homo sapiens, UniProt P42892); assay: In Vitro inhibition of recombinant human endothelin converting enzyme-1
T2 sequence (P42892 whole entry): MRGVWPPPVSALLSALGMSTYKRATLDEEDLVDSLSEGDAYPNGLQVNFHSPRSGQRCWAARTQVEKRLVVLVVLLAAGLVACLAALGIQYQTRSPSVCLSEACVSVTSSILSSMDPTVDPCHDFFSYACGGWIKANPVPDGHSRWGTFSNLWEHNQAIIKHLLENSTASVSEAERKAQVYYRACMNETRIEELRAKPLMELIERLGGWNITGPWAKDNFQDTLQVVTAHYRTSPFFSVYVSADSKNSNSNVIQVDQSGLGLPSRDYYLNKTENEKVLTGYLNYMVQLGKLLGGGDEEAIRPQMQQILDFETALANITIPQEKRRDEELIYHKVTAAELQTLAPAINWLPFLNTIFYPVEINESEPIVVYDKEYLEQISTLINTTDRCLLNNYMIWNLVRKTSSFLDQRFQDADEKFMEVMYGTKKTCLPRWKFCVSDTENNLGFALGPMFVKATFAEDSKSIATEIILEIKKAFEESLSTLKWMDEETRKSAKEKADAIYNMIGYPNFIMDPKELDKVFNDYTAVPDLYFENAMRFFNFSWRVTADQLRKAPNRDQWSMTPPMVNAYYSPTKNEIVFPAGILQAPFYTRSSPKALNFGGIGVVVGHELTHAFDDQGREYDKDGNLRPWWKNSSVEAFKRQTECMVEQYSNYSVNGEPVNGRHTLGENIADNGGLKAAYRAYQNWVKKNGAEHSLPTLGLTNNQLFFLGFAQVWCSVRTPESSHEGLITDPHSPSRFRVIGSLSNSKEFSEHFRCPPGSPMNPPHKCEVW
Procedure, shortened: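 Enzyme was human recombinant ECE-1a from membranes of CHO cells expressing it. The IC50 was determined by the assay method of earlier work.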

[4] = target: T3, Endothelin-converting enzyme 1 (Homo sapiens) (UniProt P42892); assay: Inhibition of Endothelin-converting enzyme 1 activity at a concentration of 1 uM
T3 sequence (whole entry): T2 sequence (P42892 whole entry)
Procedure, shortened: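 Human recombinant ECE-1a came from CHO cell membranes. Activity was measured with test compound at 1 µM and expressed as percent inhibition.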

Selectivity [1] | IC50 [2] [nM] | IC50 [3] [nM] | inhibition [4] [%] | Structure (SMILES)
104 | 2300 | 22 | 92 | O=C(O)[C@H](Cc1ccc2c(c1)oc1ccccc12)NCP(=O)(O)O
0.1 | 14 |  |  | O=P(O)(O)CN[C@@H](CC#Cc1ccccc1F)c1nnn[nH]1
131 | 6700 |  |  | CC(C)C[C@H](NC(=O)[C@H](CC#Cc1ccc(F)cc1F)NCP(=O)(O)O)C(=O)O
725 | 5800 |  |  | CC(C)C[C@H](NC(=O)[C@H](CC#Cc1ccc(F)cc1F)NCP(=O)(O)O)C(=O)N[C@@H](C)C(=O)O
 | 15000 | 35 |  | COc1ccc(CCC(N[C@@H](Cc2ccc3c(c2)oc2ccccc23)C(=O)O)P(=O)(O)O)c(OC)c1OC (stereo in doubt; 40k')
 | 59000 | 14 |  | O=C(O)[C@H](Cc1ccc2c(c1)oc1ccccc12)NC(CCc1cccc2cccnc12)P(=O)(O)O (stereo in doubt; 40m')
 | > 10000 | 40 |  | COc1cc(OC)c(OC)cc1CCC(N[C@@H](Cc1ccc2c(c1)oc1ccccc12)C(=O)O)P(=O)(O)O (stereo in doubt; 40i')
 | > 10000 | 29 |  | COc1ccc(CCC(N[C@@H](Cc2ccc3c(c2)oc2ccccc23)C(=O)O)P(=O)(O)O)cc1OC (stereo in doubt; 40e')
> 286 | > 16000 | 65 | 89 | CC(C)CCCC(N[C@@H](Cc1ccc2c(c1)oc1ccccc12)C(=O)O)P(=O)(O)O (stereo partly specified)
818 | 18000 | 22 | 92 | COc1cc(CCC(N[C@@H](Cc2ccc3c(c2)oc2ccccc23)C(=O)O)P(=O)(O)O)cc(OC)c1OC (stereo partly specified)
 | 48000 | 200 |  | O=C(O)[C@H](Cc1ccc2c(c1)oc1ccccc12)NC(CCc1cccc2cccnc12)P(=O)(O)O (stereo in doubt; 40n') [listing 1 of 2 here]
 | 6400 | 110 |  | COc1cccc(CCC(N[C@@H](Cc2ccc3c(c2)oc2ccccc23)C(=O)O)P(=O)(O)O)c1OC (stereo in doubt; 40d')
 |  | 1800 |  | O=C(O)[C@H](Cc1ccc2c(c1)oc1ccccc12)NC(CCc1cccc2ccccc12)P(=O)(O)O (stereo in doubt; 40b')
 | 47000 | 180 |  | CC(N[C@@H](Cc1ccc2c(c1)oc1ccccc12)C(=O)O)P(=O)(O)O (stereo in doubt; 40v)
2.3 | 31 | 13 | 92 | CC(C)CC(NC(=O)[C@H](Cc1ccc2c(c1)oc1ccccc12)NCP(=O)(O)O)C(=O)O (stereo partly specified)
0.5 | 12 | 23 | 91 | O=C(O)C(Cc1ccccc1)NC(=O)[C@H](Cc1ccc2c(c1)oc1ccccc12)NCP(=O)(O)O (stereo partly specified)

Selectivity [1] | IC50 [2] [nM] | IC50 [3] [nM] | inhibition [4] [%] | Structure (SMILES)
 | 210 | 2.6 |  | O=P(O)(O)C(CCc1cccc2ccccc12)N[C@@H](Cc1ccc2c(c1)oc1ccccc12)c1nnn[nH]1 (stereo in doubt; 43a')
 | 24000 | 19 |  | COc1cccc(CCC(N[C@@H](Cc2ccc3c(c2)oc2ccccc23)C(=O)O)P(=O)(O)O)c1OC (stereo in doubt; 40c)
19 | 114 | 6 |  | O=P(O)(O)CNC(Cc1ccc2c(c1)oc1ccccc12)c1nnn[nH]1 (stereo unspecified)
0.9 | 450 | 520 |  | O=P(O)(O)CNC(Cc1ccc2c(c1)Cc1ccccc1-2)c1nnn[nH]1 (stereo unspecified)
 | 13800 | 24 |  | O=C(O)[C@H](Cc1ccc2c(c1)oc1ccccc12)NC(CCc1cccc2ccccc12)P(=O)(O)O (stereo in doubt; 40a')
 | 28000 | 96 |  | CC(N[C@@H](Cc1ccc2c(c1)oc1ccccc12)C(=O)O)P(=O)(O)O (stereo in doubt; 40u)
 | 13000 | 440 |  | O=P(O)(O)C(CCc1cccc2ccccc12)N[C@@H](Cc1ccc2c(c1)oc1ccccc12)c1nnn[nH]1 (stereo in doubt; 43b')
 |  | 520 |  | COc1ccc(CCC(N[C@@H](Cc2ccc3c(c2)oc2ccccc23)C(=O)O)P(=O)(O)O)c(OC)c1OC (stereo in doubt; 40l')
 |  | 890 |  | COc1ccc(CCC(N[C@@H](Cc2ccc3c(c2)oc2ccccc23)C(=O)O)P(=O)(O)O)cc1OC (stereo in doubt; 40f ')
0.29 | 5 |  |  | O=P(O)(O)C(CCc1cccc2ccccc12)N[C@@H](Cc1ccc(-c2ccccc2)cc1)c1nnn[nH]1 (stereo partly specified)
0.42 | 2.7 | 6.4 | 95 | O=C(O)[C@H](Cc1ccc2c(c1)oc1ccccc12)NC(=O)[C@H](Cc1ccc2c(c1)oc1ccccc12)NCP(=O)(O)O
< 0.03 | 140 | > 4000 |  | Cn1c2ccccc2c2ccc(CC(NCP(=O)(O)O)c3nnn[nH]3)cc21 (stereo unspecified)
240 |  |  | 78 | O=C(O)[C@H](Cc1ccc2c(c1)oc1ccccc12)NC(CCc1cccc2cccnc12)P(=O)(O)O (stereo in doubt; 40n') [listing 2 of 2 here]
7.7 | 230 | 30 |  | O=C1c2ccccc2-c2ccc(CC(NCP(=O)(O)O)c3nnn[nH]3)cc21 (stereo unspecified)
 | > 100000 | 97 |  | NCCCCC(N[C@@H](Cc1ccc2c(c1)oc1ccccc12)C(=O)O)P(=O)(O)O (stereo in doubt; 40o')

Structure (SMILES) | Selectivity [1] | IC50 [2] [nM] | IC50 [3] [nM] | inhibition [4] [%]
O=C(O)CNC(=O)C(CS)Cc1ccccc1 (stereo unspecified) [THIORPHAN] |  |  | > 100000 | 
